Hits are enriched below; roughly 2.3% of the tested compounds scored in any of these assays.
SKN-1 block: inhibitors of C. elegans SKN-1; inhibition, % at 21.8 µM; C. elegans VP596 Pgst-4::GFP/RFP ratio, acrylamide-induced, 24 h; 360,000 tested, 0.49% active;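 active = interference check ratio from 0.5 to 1.5 plus GFP to RFP signal ratio inhibition reaching or exceeding a fixed threshold, cut at about 30% in these data, passing the limit was not always enough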
MPTP inh: blocks calcium-induced mitochondrial swelling; isolated mouse mitochondria, Ca2+ swelling absorbance, 30 min; 360,000 tested, 1.4% active; inhibition, % at 10 µM;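 active = inhibition of 50% or more, scaled per plate between neutral and stimulator controls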
ATG4B inhibitor: blocks human ATG4B protease cleavage of LC3 substrate. Q9Y4P1. ATG4B cleavage of LC3-PLA2, NBD-HPC fluorescence, 1 h. inhibition, % at 8.33 µM. 340,000 tested, 0.51% active. AID 504462; in the data active = inhibition above about 40%
Target sequence (Q9Y4P1 whole entry, looked up): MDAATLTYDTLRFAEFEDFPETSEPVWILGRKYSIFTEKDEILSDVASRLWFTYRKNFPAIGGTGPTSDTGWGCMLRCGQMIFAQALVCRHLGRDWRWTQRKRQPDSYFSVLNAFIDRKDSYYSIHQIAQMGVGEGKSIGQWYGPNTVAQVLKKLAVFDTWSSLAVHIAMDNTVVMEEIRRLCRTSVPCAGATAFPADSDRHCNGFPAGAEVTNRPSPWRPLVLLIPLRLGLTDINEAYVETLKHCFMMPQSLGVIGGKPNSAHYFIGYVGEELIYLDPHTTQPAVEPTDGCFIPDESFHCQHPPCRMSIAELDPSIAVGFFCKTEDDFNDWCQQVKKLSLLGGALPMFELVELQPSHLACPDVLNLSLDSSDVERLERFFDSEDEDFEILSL
MT1-MMP act inh: MT1-MMP (human) activation inhibition; P50281; HT1080 RFP-PRO-GFP cells, GFP/RFP ratio fluorescence, overnight; percent of plate control window, DMSO zero; GFP/RFP ratio change, % at 20 µM; 360,000 tested, 0.061% active; AID 651647;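 active = GFP/RFP ratio change of at least 30% with cell ATP level not reduced by more than half and red fluorescence within 50% of control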
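system = RFP-PRO-GFP reporter HT1080 cells | dosing = 20 µM single dose, 1% DMSO | timing = overnight cell settling, then overnight compound exposure, 37 °C, 5% CO2 | read-out basis = GFP/RFP fluorescence ratio | controls = DMSO and RFP-L50D-GFP cell wells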
ATG4B confirm: ATG4B (human) inhibition, single-dose confirmed; 320 tested, 92% active; AID 504757; shares compounds with ATG4B inhibitor; ATG4B protease fluorescent substrate cleavage assay; inhibition, % at 8.33 µM; in the data active = inhibition above about 39%
PLA2 ctr: inhibits human PLA2, flagging false ATG4B inhibitors; shares compounds with ATG4B inhibitor; purified PLA2, NBD-C6-HPC fluorescence, 45 min; inhibition, % at 8.33 µM; 1,600 tested, 66% active; AID 588402; in the data active = inhibition above about 50%
Target sequence (P04054 whole entry, looked up): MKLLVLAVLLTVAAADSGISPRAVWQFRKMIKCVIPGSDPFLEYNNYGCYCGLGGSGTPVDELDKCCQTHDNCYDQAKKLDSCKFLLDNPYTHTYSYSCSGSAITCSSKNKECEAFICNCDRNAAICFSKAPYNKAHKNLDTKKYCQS
Hits are given with their value; – = inactive; · = not tested or not shown.

SMILES	SKN-1 block	MPTP inh	ATG4B inhibitor	MT1-MMP act inh	PLA2 ctr	others
COc1ccc(CCNC(=O)c2nnn(CC(=O)Nc3cccc(F)c3)c2N)cc1OC	–	–	–	–	·
CCN(CC)C(=O)[C@H]1C[C@H](CC(=O)NCc2cccc(C(F)(F)F)c2)C(=O)N2CCc3c([nH]c4ccc(Cl)cc34)[C@]12C	–	–	–	–	·
Cc1ccc2nc(-c3ccccc3)c(Cc3ccccc3C(F)(F)F)n2c1	–	–	·	–	·
Cc1ccc(C(=O)NC(=S)Nc2ccccc2N2CCCC2)cc1[N+](=O)[O-]	–	–	42	–	–
CCn1c(SCC(=O)Nc2oc(-c3ccccc3)c(-c3ccccc3)c2C#N)nnc1-c1ccco1	–	–	61	–	68
CC1(C)OC(=O)C(=CNNc2c(Cl)cc(Cl)cc2Cl)C(=O)O1	–	–	–	–	·
Cc1cc(/C(N)=N/OC(=O)Nc2ccccc2)no1	–	–	–	–	·
NC(=O)c1ccc(C(F)(F)F)n(Cc2c(Cl)cccc2Cl)c1=O	–	–	47	–	–
O=C(COc1ccc(C(=O)c2ccccc2)cc1)NCC1CCCCC1	–	–	46	–	–
CC(C)[C@H](NS(=O)(=O)c1ccccc1)C(=O)OCC(=O)Nc1ccccc1Sc1ccccc1	–	–	94	–	92
COc1ccc(Cc2nnc(NC(=O)c3cccc([N+](=O)[O-])c3)s2)cc1	–	–	51	–	–
Fc1cccc(CSc2ccc(-c3ccc4c(c3)OCO4)nn2)c1	–	–	–	–	·
CC(Sc1ccc(Cl)cc1)C(=O)Nc1ccc2c(c1)OCO2 (stereo not drawn)	–	–	–	–	·
NC(=O)C1CCN(c2nc(-c3cccs3)cs2)CC1	–	–	45	–	54
CCOc1ccc(/C=N/NC(=O)c2[nH]c3ccc(C)cc3c2C)cc1	–	–	–	–	·
CC1(C)C(/C=C/C=C/C=C/C=C2\N(CCCCS(=O)(=O)O)c3ccc4ccccc4c3C2(C)C)=[N+](CCCCS(=O)(=O)[O-])c2ccc3ccccc3c21	–	–	90	–	95
COc1ccc(C(=O)c2cnc3ccccc3c2-c2ccccc2)cc1	–	–	72	–	83
O=C1CCCC2=C1C1(CCCCC1)N=C(Nc1nc3ccccc3s1)N2	–	–	55	–	–
CC(=O)Nc1cccc(-c2ccnc3c2CC(C)(C(=O)NCc2ccc(N(C)C)cc2)O3)c1 (stereo not drawn)	–	–	·	–	·
O=S1(=O)N(Cc2ccccc2F)CCCN1Cc1c(F)cccc1Cl	–	–	68	–	83
Cc1ccc(S(=O)(=O)Oc2ccc(/C=C3/C(=N)N4C(=NC3=O)SN=C4S(C)(=O)=O)cc2)cc1	–	–	54	–	67
CN1C(=O)C2(OCC(CO)([N+](=O)[O-])CO2)c2ccccc21 (stereo not drawn)	–	–	–	–	·
Cc1c(Cl)c([N+](=O)[O-])nn1CCCC(=O)Nc1ccc(Cl)cc1Cl	–	–	67	–	54
O=C(CN1C(=O)NC2(CCCCCC2)C1=O)Nc1ccc(OC(F)(F)F)cc1	–	–	·	–	·
Cc1ccc(N2C(=O)CN(Cc3ccccc3)C2=S)cc1C	–	–	75	–	79
SMILES	SKN-1 block	MPTP inh	ATG4B inhibitor	MT1-MMP act inh	PLA2 ctr	others
CN(Cc1ccccc1)S(=O)(=O)c1ccc(NC(=S)NC(=O)C2CCCC2)cc1	–	–	50	–	–
C#CNC(=O)C1(CC=C)CCNCC1	–	–	–	–	·
COc1cc(NS(=O)(=O)c2cc3[nH]c(=O)c(=O)[nH]c3cc2C)cc(OC)c1OC	–	–	–	–	·
N#C/C(=C\c1ccccc1[N+](=O)[O-])c1nc(C2CC2)cs1	–	–	48	–	63
CN(CCc1ccccc1)C(=O)c1ccc(NC(=O)Cc2ccc(NC(=O)C3CCN(S(=O)(=O)c4cccc([N+](=O)[O-])c4)CC3)cc2)cc1	–	–	–	–	·
Cc1ccc(OCc2cc(C(=O)N3CCc4[nH]cnc4C3c3ccccn3)no2)cc1C (stereo not drawn)	–	–	–	–	·
CCSc1nnc(NC(=O)CSc2nnc(Cc3cccn3C)n2CCc2ccccc2)s1	–	–	58	–	52
C=CCn1c(COc2ccccc2-c2ccccc2)nnc1SCC(=O)NC(=O)NCc1ccco1	–	–	75	–	85
COc1ccc([N+](=O)[O-])cc1NC(=O)CSc1nc(C)cc(C)n1	–	–	–	–	·
CC1=C(C(=O)NC2CCCc3c2cnn3-c2cccc(C)c2C)OCCO1 (stereo not drawn)	–	–	–	–	·
COc1ccc(C2(CNC(=O)Cc3ccc(OC)c(OC)c3)CCOCC2)cc1	–	–	–	–	·
Cc1cc(C)c(N)cc1C	–	–	–	–	·
Cc1c(Cl)c([N+](=O)[O-])nn1CCCC(=O)Nc1cccc(O)c1	–	–	–	–	·
Cc1ccc(S(=O)(=O)Oc2ccc(/C=C3\C(=N)N4N=C(S(C)(=O)=O)SC4=NC3=O)cc2)cc1	–	–	66	–	77
N#Cc1c(N)[nH]c2ccc(Sc3ccccc3)cc12	–	–	41	–	–	ATG4B confirm=68
CCN(CC(=O)Nc1ccccc1C(F)(F)F)C(=O)c1ccccc1Cc1ccccc1	–	–	–	–	·
Cc1ccc(-c2nnc(Nc3ccc(CC(N)=O)cc3)c3ccccc23)cc1S(=O)(=O)NCCO	–	–	84	–	87
NC(=O)Cc1ccc(Nc2nnc(-c3ccc(O)cc3)c3ccccc23)cc1	–	–	92	–	91
CN(C)CCCN(C(=O)c1ccc(S(=O)(=O)N2CCCCC2)cc1)c1nc2cc3c(cc2s1)OCO3	–	–	–	–	·
O=C1NC(=Nc2ccccc2)S/C1=C\c1cccn1-c1ccccc1	–	–	68	–	59
CCC(=O)NC1(C(F)(F)F)C(=O)Nc2c1c(=O)[nH]c(=O)n2CC(C)C (stereo not drawn)	–	–	–	–	·
c1ccc(-c2cc3cc4c(cc3cn2)OCO4)cc1	–	–	–	–	·
COc1ccccc1C1C2=C(N=c3s/c(=C/c4cccc(OCC(=O)O)c4)c(=O)n31)c1ccccc1CC2 (stereo not drawn)	–	–	50	–	56
CCOC(=O)c1sc(NC(=O)CC)c(C#N)c1C	–	–	–	–	·
Cc1[nH]n(-c2ccccc2)c(=O)c1N=Nc1ccc2c(c1)OCCO2	–	–	–	–	·
CN1CCN(C(c2ccccc2)c2ccccc2)CC1	–	–	–	–	·
Cc1c(C(=O)Nc2nccs2)sc2nc(-c3cccs3)cc(C(F)(F)F)c12	–	–	50	–	–
COc1cnn(C(C)(C)C)c(=O)c1Cl	–	–	–	–	·
Cc1cc(C)n(-c2ccc(S(=O)(=O)N3CCOCC3)cc2[N+](=O)[O-])n1	–	–	–	–	·
